Five molecules from ChEMBL document CHEMBL1133486, “Synthesis and calpain inhibitory activity of alpha-ketoamides with 2,3-methanoleucine stereoisomers at the P2 position” (Bioorg Med Chem Lett, 2000) can be followed below.

One test concerns the target Cathepsin B (Homo sapiens, UniProt P07858). In words: The compound was evaluated for inhibition of cathepsin B from human liver. The essentials:
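Cathepsin B from human liver, assayed in 20 mM NaOAc pH 5.2, 0.5 mM DTT, 2% DMSO. Ki was obtained from Dixon plots (1/v versus inhibitor concentration, intersecting lines) using the average of triplicate assays.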

Test [1] has as its target T1, Calpain-1 catalytic subunit (Sus scrofa, UniProt P35750).
T1 sequence (P35750 whole entry): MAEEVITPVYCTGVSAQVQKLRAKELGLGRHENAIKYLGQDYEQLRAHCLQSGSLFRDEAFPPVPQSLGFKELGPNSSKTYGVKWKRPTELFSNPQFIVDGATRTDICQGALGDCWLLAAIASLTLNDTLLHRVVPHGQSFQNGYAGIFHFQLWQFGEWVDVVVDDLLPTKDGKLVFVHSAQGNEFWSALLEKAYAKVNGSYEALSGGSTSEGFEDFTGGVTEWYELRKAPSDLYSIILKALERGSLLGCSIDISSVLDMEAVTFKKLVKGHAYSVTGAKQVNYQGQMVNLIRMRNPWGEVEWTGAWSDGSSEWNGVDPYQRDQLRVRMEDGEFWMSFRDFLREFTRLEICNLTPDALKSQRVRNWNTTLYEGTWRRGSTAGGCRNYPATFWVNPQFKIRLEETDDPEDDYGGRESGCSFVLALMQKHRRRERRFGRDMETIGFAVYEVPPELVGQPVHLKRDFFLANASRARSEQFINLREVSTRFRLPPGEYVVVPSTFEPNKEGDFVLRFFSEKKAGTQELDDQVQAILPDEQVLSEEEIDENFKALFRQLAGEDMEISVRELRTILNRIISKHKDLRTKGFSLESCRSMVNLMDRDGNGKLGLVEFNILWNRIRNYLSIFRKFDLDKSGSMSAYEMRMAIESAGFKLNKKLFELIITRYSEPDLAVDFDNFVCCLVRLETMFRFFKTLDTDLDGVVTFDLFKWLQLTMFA
In words: The compound was evaluated for inhibition of Calpain 1 from porcine erythrocytes. It counts as cell-based. The essentials:
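Substrate was Suc-Leu-Tyr-AMC at two concentrations, inhibitor varied, and 5 mM CaCl2 started the reaction. Fluorescence increase (ex 370, em 440 nm) was read at ambient temperature. Ki came from Dixon plots of triplicate means.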

A short description of test [2]: Selectivity ratio of Ki values for cathepsin B inhibition by those for calpain I inhibition.

`CC(C)[C@@H]1C[C@]1(NC(=O)OCc1ccccc1)C(=O)N[C@@H](Cc1ccccc1)C(=O)C(=O)NCCc1ccccc1`: the Ki – broadly, a measure of affinity in units of concentration, obtained from inhibition or displacement – on Cathepsin B worked out at 4.56 µM; in test [1], 40 µM. Moreover, the Selectivity ratio in test [2] was 0.1.
`CC(C)[C@@H]1C[C@@]1(NC(=O)OCc1ccccc1)C(=O)N[C@@H](Cc1ccccc1)C(=O)C(=O)NCCc1ccccc1`: the Ki at Cathepsin B amounted to 6.78 µM; in test [1] it was 0.75 µM. In test [2], the Selectivity ratio was 9.
On the same counts, the results for `CC(C)[C@H]1C[C@@]1(NC(=O)OCc1ccccc1)C(=O)N[C@@H](Cc1ccccc1)C(=O)C(=O)NCCc1ccccc1` are 5.05 µM, 11.1 µM and 0.5.
On the same counts, the results for `CC(C)[C@H]1C[C@]1(NC(=O)OCc1ccccc1)C(=O)N[C@@H](Cc1ccccc1)C(=O)C(=O)NCCc1ccccc1` are 1.26 µM, 6.15 µM and 0.2.
On the same counts, the results for `CC(C)C[C@H](NC(=O)OCc1ccccc1)C(=O)N[C@@H](Cc1ccccc1)C(=O)C(=O)NCCc1ccccc1` are 0.3 µM, 0.07 µM and 4.
